Measurements reported in article PMC5672925 (British Journal of Cancer, 2017).
Entries after “also recorded” stand apart in the source; their conditions may differ.

Assays:
[1] = test system: relapsed and/or refractory MM; conditions: ref Richardson et al, cited from earlier work
[2] = test system: patients with relapsed/refractory MM; experiment: Phase I dose escalation; type: in vivo, human; conditions: days 1, 4, 8, 11 every 3 weeks, up to KW-2478 175 mg m^−2 plus BTZ 1.3 mg m^−2
Outline: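 DLT window was cycle 1, graded by CTCAE v4.0. DLT was related non-haematologic grade ≥3 toxicity (controllable GI events excepted) or grade 4 haematologic toxicity (neutropenia ≤5 days excepted).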

[3] = test system: patients with relapsed/refractory MM; experiment: Safety: treatment-related adverse events; type: in vivo, human
Outline: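 Safety population was all patients receiving ≥1 dose. AEs were graded by CTCAE v4.0; treatment-related meant possibly, probably or definitely drug-related per investigator. Vital signs, vision, peripheral neuropathy, haematology and chemistry were checked at screening, on days 1, 4, 8, 11 and 16–18 of each cycle, at end of treatment and at 30-day follow-up. Phase I screening included slit-lamp retinal examination.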

[4] = test system: relapsed/refractory multiple myeloma; type: in vivo, human; conditions: comparison with historical single-agent BTZ
Outline: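 Response graded by IMWG criteria, with minimal response added per ASH-FDA panel. Assessed in evaluable phase II patients plus phase I patients at RP2D (KW-2478 175 mg m−2 i.v. over 1 h, 30 min after BTZ 1.3 mg m−2 bolus, days 1, 4, 8, 11 of 21-day cycles). Duration of response ran from first CR/PR/MR to PD or death. PFS ran from treatment day 1 to PD or death. Both by Kaplan–Meier.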

[5] = Plasma pharmacokinetics of KW-2478 in phase I, cycle 1; type: in vivo, human
[6] = test system: patients with advanced, relapsed/refractory B-cell malignancies (predominantly with MM); conditions: ref Yong et al, 2016, cited from earlier work
MM models = conditions: cited from earlier work
[7] = large-scale phase III trials, 2005, Orlowski et al, 2007

CC(C)C[C@H](NC(=O)[C@H](Cc1ccccc1)NC(=O)c1cnccn1)B(O)O [BTZ, bortezomib]
ORR, BTZ alone (reference) ([1]; SUMMIT trial, 2006): 35%
Median PFS, single-agent BTZ [1, 7]: ~6 months
ORR, single-agent BTZ [1, 7]: ~40%

CCc1c(O)cc(O)c(C(=O)c2ccc(OCCN3CCOCC3)c(OC)c2)c1CC(=O)N(CCOC)CCOC [KW-2478]
Maximum tolerated dose (MTD) [2]: not reached
Ocular safety ([3]; in combination with BTZ): did not raise any ocular safety concerns
Effect on toxicity of BTZ in the combination regimen ([3]; in vivo): did not enhance the toxicity of BTZ
Contribution of KW-2478 to the efficacy of BTZ alone [4]: insufficient evidence that KW-2478 added to the efficacy of BTZ alone
Mean CL, range ([5]; 130 mg m^−2 dose): 25.9 to 33.3 L/h
Mean CL, range ([5]; 175 mg m^−2 dose): 32.2 to 62.0 L/h
Effect of increase in BTZ dose on KW-2478 pharmacokinetics ([5]; co-administered BTZ 1 vs 1.3 mg m^−2): did not affect
Accumulation ([5]; day 11 vs day 1, cycle 1): Accumulation did not occur
Single-agent clinical activity [6]: modest single-agent activity; also recorded: preliminary signs of clinical activity were seen
Tolerability ([6]; single agent): well tolerated
Antitumour activity (MM models; KW-2478 alone, ref Nakashima et al, 2010): exhibits antitumour activity
Antitumour activity in MM cells in the presence of bone marrow stromal cells (MM models; ref Juliger et al, 2008): retained
